From ChEMBL document CHEMBL1154794, “Asterolaurins A-F, xenicane diterpenoids from the Taiwanese soft coral Asterospicularia laurae” (J Nat Prod, 2009) come the findings set out here.

One may read the IC50 as the midpoint of a concentration-inhibition curve. In general, inhibition refers to the relative decrease from the control value, in per cent.

SMILES strings stand for the structures.

The subject of one experiment is HepG2. The experiment is described as follows: Cytotoxicity against human HepG2 cells by MTT assay. The format is functional, cell-based. The procedure, abridged: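 Human liver carcinoma HepG2 cells, viability read by MTT assay. Camptothecin served as positive control.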
For orientation: Formazan colour is commonly taken as a measure of viable cells.

Experiment [1] is described as follows: Antiinflammatory activity in human neutrophils assessed as inhibition of fMLP/cytochalasin B-induced elastase release at 10 ug/ml after 5 mins. Type of experiment: functional. The conditions noted are these: Neutrophil. The procedure, abridged: (§1)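 Neutrophils (6 × 10^5/mL) given MeO-Suc-Ala-Ala-Pro-Val-p-nitroanilide (100 µM) as substrate, equilibrated 2 min at 37 °C, then exposed to compound for 5 min. Stimulated with FMLP (100 nM)/CB (0.5 µg/mL). Absorbance at 405 nm followed continuously. Initial rate of elastase release expressed as percentage of the FMLP/CB-activated DMSO control. Genistein served as positive control.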

Experiment [2] in a line: Antiinflammatory activity in human neutrophils assessed as inhibition of fMLP/cytochalasin B-induced superoxide anion generation at 10 ug/ml after 5 mins by spectrophotometry. The conditions noted are these: Neutrophil. Type of experiment: functional. The procedure, abridged:
(§2)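 Neutrophils isolated by dextran sedimentation and Ficoll centrifugation. Cells supplemented with ferricytochrome c (0.5 mg/mL) and Ca2+ (1 mM), equilibrated 2 min at 37 °C, then given compound for 5 min. CB (1 µg/mL) added 3 min before FMLP (100 nM) activation for 10 min. Superoxide dismutase-inhibitable ferricytochrome c reduction followed continuously at 550 nm with stirring.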

A short description of experiment [3]: Antiinflammatory activity in human neutrophils assessed as inhibition of fMLP/cytochalasin B-induced elastase release after 5 mins. The format is functional, cell-based. Conditions: Neutrophil. The procedure, abridged: as §1
Experiment [4] in a line: Antiinflammatory activity in human neutrophils assessed as inhibition of fMLP/cytochalasin B-induced superoxide anion generation after 5 mins by spectrophotometry. Conditions: Neutrophil. The format is functional, cell-based. The procedure, abridged: as §2

`C=C1C[C@@H](OC(C)=O)/C=C(\C)CC[C@@H]2/C(=C\[C@H](O)C=C(C)C)C(=O)OC[C@@H]12`: in the experiment on HepG2, the IC50 is greater than 40 µM. Further, the inhibition at 10 µg/mL in experiment [1] is 13%; in experiment [2], 9%.

As to `C=C1C[C@@H](O)[C@@H]2O[C@@]2(C)CC[C@@H]2C([C@@H](OC(C)=O)[C@H](C=C(C)C)OC(C)=O)=CO[C@H](OC(C)=O)[C@@H]12` [ASTEROLAURIN A], the IC50 amounted to 40 µM in experiment [3] and 8.9 µM in the experiment with HepG2.

For `C=C1C[C@@H](O)[C@@H](O)/C(C)=C\C[C@@H]2C([C@@H](OC(C)=O)[C@H](C=C(C)C)OC(C)=O)=CO[C@H](OC(C)=O)[C@@H]12` [ASTEROLAURIN B], the IC50 in the experiment with HepG2 was greater than 40 µM. In addition, the inhibition at 10 µg/mL in experiment [1] is 30%; in experiment [2], 31%.

`C=C1C[C@@H](O)[C@@H](O)C(=C)CC[C@@H]2C([C@@H](OC(C)=O)[C@H](C=C(C)C)OC(C)=O)=CO[C@H](OC(C)=O)[C@@H]12` [ASTEROLAURIN C] showed an IC50 in the experiment with HepG2 greater than 40 µM. Besides, the values for the inhibition at 10 µg/mL in experiment [1] and in experiment [2] were 39% and 22%, respectively.

Regarding `C=C1C[C@@H](OC(C)=O)/C=C(\C)CC[C@@H]2/C(=C\C=C\C(C)(C)O)CO[C@H](O)[C@@H]12` [ASTEROLAURIN D], the figures for the IC50 (in experiment [3]; in the experiment on HepG2; in experiment [4]) were 18.7 µM, greater than 40 µM and 23.6 µM, respectively. Also, the inhibition at 10 µg/mL in experiment [1] is 68%; in experiment [2], 56%.

`C=C1C[C@@H](OC(C)=O)/C=C(\COC(C)=O)CC[C@@H]2/C(=C\[C@H](O)C=C(C)C)C(=O)OC[C@@H]12` [ASTEROLAURIN E] showed an IC50 in the experiment with HepG2 greater than 40 µM. Also, the inhibition at 10 µg/mL stood at 36% in experiment [1] and 24% in experiment [2].

As to `O=c1c(-c2ccc(O)cc2)coc2cc(O)cc(O)c12` [GENISTEIN], the inhibition at 10 µg/mL in experiment [1] turned out to be 52%; in experiment [2] it was 65%.
